From the M2OR odorant receptor database come the findings set out here.
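Note: active if original authors judged signal statistically different from baseline.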

In the first experiment the test system is T1, OR7G3 M29V.
T1 sequence (whole entry): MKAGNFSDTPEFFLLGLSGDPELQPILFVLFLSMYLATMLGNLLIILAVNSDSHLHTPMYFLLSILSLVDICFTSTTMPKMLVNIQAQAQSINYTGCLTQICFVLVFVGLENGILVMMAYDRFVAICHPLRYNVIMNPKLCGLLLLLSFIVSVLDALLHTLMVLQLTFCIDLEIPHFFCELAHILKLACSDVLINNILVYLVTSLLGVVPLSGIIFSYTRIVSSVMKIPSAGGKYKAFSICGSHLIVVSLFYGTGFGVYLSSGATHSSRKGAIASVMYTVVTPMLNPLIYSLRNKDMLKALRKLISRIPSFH
To be noted: stereoisomer not certain. In a few lines:
(§1)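 Transient luciferase assays in mammalian cell lines were common, though methods varied by source. The values come from published papers and their supplementary material, with extra details from the original authors when needed. Responsive refers to a measured signal the original authors judged statistically different from baseline, and non-responsive (inactive) to the remainder.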
As to `CC1=C(O)C(=O)OC1C` (stereo not given), the “odorant receptor agonist call” value is “inactive”.
Regarding `CCCCCCC=CCCC=O`, the “odorant receptor agonist call” value was “inactive”.
For `CCC1OC(=O)C(O)=C1C` (stereo not given), the “odorant receptor agonist call” value is “inactive”.
The same measure, in the same setting: then `CCC1OC(C)=C(O)C1=O` (stereo not given), with “inactive”; and `CCCC(S)CCOC(C)=O` (stereo not given), with “inactive”; and `CC1=C(O)C(=O)C(C)O1` (stereo not given), with “inactive”.
For the compound `Cc1cnc(C)c(C)n1`, the “odorant receptor agonist call” value was “inactive”.
As for `CC1=NC(C)C(C)S1` (stereo not given), the “odorant receptor agonist call” value was “inactive”.

The next experiment has as its target T2, OR8A1 (Homo sapiens) (UniProt Q8NGG7).
T2 sequence (whole entry): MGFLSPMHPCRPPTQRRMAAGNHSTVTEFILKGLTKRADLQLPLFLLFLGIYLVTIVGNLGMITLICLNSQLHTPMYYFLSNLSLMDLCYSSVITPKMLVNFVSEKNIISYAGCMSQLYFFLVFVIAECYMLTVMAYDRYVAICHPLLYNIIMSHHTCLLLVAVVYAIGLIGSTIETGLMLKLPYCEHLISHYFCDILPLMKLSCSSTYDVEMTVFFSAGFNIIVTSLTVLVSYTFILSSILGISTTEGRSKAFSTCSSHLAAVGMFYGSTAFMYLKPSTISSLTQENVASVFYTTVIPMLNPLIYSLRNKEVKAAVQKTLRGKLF
To be noted: stereoisomer not certain. Summed up:
as §1
Regarding `CC(CO)CS` (stereo not given), the “odorant receptor agonist call” value was “inactive”.
Still for that read-out and setting: the value for `CCC(S)C(C)CO` (stereo not given) was “inactive”.
With `CC1=C(O)C(=O)OC1C` (stereo not given), the “odorant receptor agonist call” value was “inactive”.
With `CCCCCCC=CCCC=O`, the “odorant receptor agonist call” value is “inactive”.
Turning to `CCCCC(S)C(C)CO` (stereo not given), the “odorant receptor agonist call” value is “inactive”.
Take `CCCCCC(=O)C(C)C(C)=O` (stereo not given): the “odorant receptor agonist call” value is “inactive”.
Consider `CC(=O)c1c(C)c([N+](=O)[O-])c(C(C)(C)C)c([N+](=O)[O-])c1C`, for which the “odorant receptor agonist call” value is “inactive”.
In the case of `CCC1OC(=O)C(O)=C1C` (stereo not given), the “odorant receptor agonist call” value was “inactive”.
As to `CCC1OC(C)=C(O)C1=O` (stereo not given), the “odorant receptor agonist call” value was “inactive”.
Turning to `CCCCCC(S)C(C)CO` (stereo not given), the “odorant receptor agonist call” value is “inactive”.
As for `CCCC(S)CCOC(C)=O` (stereo not given), the “odorant receptor agonist call” value is “inactive”.
With `CC1=C(O)C(=O)C(C)O1` (stereo not given), the “odorant receptor agonist call” value is “inactive”.
As to `Cc1cnc(C)c(C)n1`, the “odorant receptor agonist call” value is “inactive”.
For `CC1CCCCCCCCCCCCC(=O)C1` (stereo not given), the “odorant receptor agonist call” value was “inactive”.
With `CC1=NC(C)C(C)S1` (stereo not given), the “odorant receptor agonist call” value is “inactive”.

A further experiment concerns the target T3, OR8B12 (Homo sapiens) (UniProt Q8NGG6).
T3 sequence (whole entry): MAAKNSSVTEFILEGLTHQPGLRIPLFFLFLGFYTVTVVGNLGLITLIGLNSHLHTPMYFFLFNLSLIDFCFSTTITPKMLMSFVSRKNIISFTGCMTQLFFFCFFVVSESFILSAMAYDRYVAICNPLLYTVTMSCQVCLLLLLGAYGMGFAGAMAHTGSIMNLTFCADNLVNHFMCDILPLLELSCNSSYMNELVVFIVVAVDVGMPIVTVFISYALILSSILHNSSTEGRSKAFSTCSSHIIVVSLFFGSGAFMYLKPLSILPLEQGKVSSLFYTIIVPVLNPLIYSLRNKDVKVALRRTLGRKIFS
To be noted: stereoisomer not certain. Summed up: as §1
As to `CC(CO)CS` (stereo not given), the “odorant receptor agonist call” value was “inactive”.
In the case of `CCC(S)C(C)CO` (stereo not given), the “odorant receptor agonist call” value was “inactive”.
On to `CC1=C(O)C(=O)OC1C` (stereo not given), for which the “odorant receptor agonist call” value was “inactive”.
For the compound `CCCCCCC=CCCC=O`, the “odorant receptor agonist call” value is “inactive”.
The same measure, in the same setting: the value for `CCCCC(S)C(C)CO` (stereo not given) was “inactive”; that for `CCCCCC(=O)C(C)C(C)=O` (stereo not given) was “inactive”; that for `CC(=O)c1c(C)c([N+](=O)[O-])c(C(C)(C)C)c([N+](=O)[O-])c1C` was “inactive”.
Same read-out and setting: then `CCC1OC(=O)C(O)=C1C` (stereo not given), with “inactive”; and `CCC1OC(C)=C(O)C1=O` (stereo not given), with “inactive”; and `CCCCCC(S)C(C)CO` (stereo not given), with “inactive”.
On to `CCCC(S)CCOC(C)=O` (stereo not given), for which the “odorant receptor agonist call” value is “inactive”.
Turning to `CC1=C(O)C(=O)C(C)O1` (stereo not given), the “odorant receptor agonist call” value was “inactive”.
As for `Cc1cnc(C)c(C)n1`, the “odorant receptor agonist call” value is “inactive”.
Turning to `CC1CCCCCCCCCCCCC(=O)C1` (stereo not given), the “odorant receptor agonist call” value was “inactive”.
As to `CC1=NC(C)C(C)S1` (stereo not given), the “odorant receptor agonist call” value is “inactive”.

Another experiment addresses T4, OR8B2 (Homo sapiens) (UniProt Q96RD0).
T4 sequence (whole entry): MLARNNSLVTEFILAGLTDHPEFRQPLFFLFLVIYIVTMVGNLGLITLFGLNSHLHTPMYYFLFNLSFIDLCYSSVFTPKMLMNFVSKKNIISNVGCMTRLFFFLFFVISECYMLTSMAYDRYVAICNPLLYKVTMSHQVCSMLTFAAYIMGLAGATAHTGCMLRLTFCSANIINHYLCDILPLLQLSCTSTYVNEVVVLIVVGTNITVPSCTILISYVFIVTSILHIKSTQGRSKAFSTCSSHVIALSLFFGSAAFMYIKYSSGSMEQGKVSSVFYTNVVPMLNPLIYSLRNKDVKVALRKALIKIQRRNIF
To be noted: stereoisomer not certain. Summed up: as §1
In the case of `CC(CO)CS` (stereo not given), the “odorant receptor agonist call” value was “inactive”.
With `CCC(S)C(C)CO` (stereo not given), the “odorant receptor agonist call” value was “inactive”.
For `O=C1CCOc2ccccc21`, the “odorant receptor agonist call” value was “active”.
For the compound `CC1=C(O)C(=O)OC1C` (stereo not given), the “odorant receptor agonist call” value was “inactive”.
For `CCCCCCC=CCCC=O`, the “odorant receptor agonist call” value was “inactive”.
For the compound `CCCCC(S)C(C)CO` (stereo not given), the “odorant receptor agonist call” value was “inactive”.
With `O=c1ccc2ccccc2o1`, the “odorant receptor agonist call” value is “inactive”.
`CCCCCC(=O)C(C)C(C)=O` (stereo not given): the “odorant receptor agonist call” value was “inactive”.
As for `CC(=O)c1c(C)c([N+](=O)[O-])c(C(C)(C)C)c([N+](=O)[O-])c1C`, the “odorant receptor agonist call” value is “inactive”.
`CCC1OC(=O)C(O)=C1C` (stereo not given): the “odorant receptor agonist call” value is “inactive”.
On to `CCC1OC(C)=C(O)C1=O` (stereo not given), for which the “odorant receptor agonist call” value was “inactive”.
As for `CCCCCC(S)C(C)CO` (stereo not given), the “odorant receptor agonist call” value is “inactive”.
With `CCCC(S)CCOC(C)=O` (stereo not given), the “odorant receptor agonist call” value is “inactive”.
In the case of `CC1=C(O)C(=O)C(C)O1` (stereo not given), the “odorant receptor agonist call” value is “inactive”.
Regarding `Cc1cnc(C)c(C)n1`, the “odorant receptor agonist call” value is “inactive”.
For `CC1CCCCCCCCCCCCC(=O)C1` (stereo not given), the “odorant receptor agonist call” value is “inactive”.
Turning to `CC1=NC(C)C(C)S1` (stereo not given), the “odorant receptor agonist call” value is “inactive”.
